Results taken from PubChem BioAssay.
Calls of active or inactive are those of the source.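 The calls were made as follows, unless noted: active = inhibition at or above 50% relative to wild type and mutant plate controls; inactive = inhibition below 50%.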

Legend:
[1] = inhibitors of TNFa-induced NFkB p65 translocation, primary screen, imaging, HUVEC, MLSMR starter and 10KST1 sets (AID 438;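 active = inhibition above 20% together with a positive visual image hit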;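 also: compound added about 3h40 before a 20 min TNFalpha stimulation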;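 as to inhibition: signal is the nuclear over cytoplasmic p65 intensity ratio per well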); conditions: HUVEC TNFa-induced p65 nuclear translocation; cell count: measured here: nuclei count (cytotoxicity indicator), at 2.08 µM; inhibition: at 2 µM, stronger effect = higher value, 0% TNFa-plus-vehicle, 100% no-TNFa wells
[2] = endothelial E-selectin expression blockers – imaging, HUVEC, immunofluorescence, MLSMR starter and 10KST1 sets, primary screen (AID 487;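 active = visually confirmed hit in the image check and inhibition above 20%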;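 as to inhibition: signal is fraction of cell area covered by stained E-selectin grains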;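 as to nuclei count: 100% = median nuclei count of all wells on the same plate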); conditions: HUVEC TNFalpha-induced E-selectin immunofluorescence imaging, at 2 µM; inhibition: stronger effect = higher value; nuclei count: measured here: cell number, toxicity
[3] = Primary imaging screen for DUSP6 inhibitors that restore phospho-Erk in transfected HeLa cells, chemical complementation (AID 609;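 active = compounds giving at least 50% inhibition in the cell-based MKP-3 phosphatase rescue imaging test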;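 as to inhibition: phospho-Erk level distribution per well compared with pooled transfected vehicle control wells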); conditions: HeLa MKP-3 transfected, phospho-Erk imaging KS statistic, at 10 µM, cells stimulated with TPA for 15 min
[4] = target: Dual specificity protein phosphatase 6 (Homo sapiens) (UniProt Q16828); test: as above; conditions: HeLa MKP-3 transfected, phospho-Erk imaging KS statistic; at 10 µM; stronger effect = higher value; cells stimulated with TPA for 15 min
[5] = target: Voltage-gated potassium channel subunit beta-2 (Rattus norvegicus) (UniProt P62483); test: inhibitors of rat Kvbeta2 reductase activity – biochemical, NADPH fluorescence, primary screen (AID 622;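 active = fluorescence slope higher than the sample average by over 3 SD, cut at about -0.22 in these data, passing the limit was not always enough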;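 also: slope of raw intensity against log time taken from 70 to 1610 s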); conditions: recombinant KvBeta, 4-cyanobenzaldehyde reduction, at 10 µM, stronger effect = higher value
[6] = target: Voltage-gated potassium channel subunit beta-2 (Rattus norvegicus) (UniProt P62483); test: enhancers of rat Kvbeta2 NADPH turnover – biochemical, NADPH fluorescence, primary screen (AID 623;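 active = NADPH fluorescence slope more negative than the mean of all samples by about 3 SD, 99.7% confidence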;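 also: fluorescence intensity change per second fitted from 20 to 320 s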); conditions: Recombinant KvBeta, NADPH fluorescence decrease slope, 10 min; at 10 µM; stronger effect = lower value
[7] = target: Alpha-2C adrenergic receptor (Homo sapiens) (UniProt P18825); test: compounds altering alpha2C-coupled GIRK flux – cell-based, HEK293 alpha2C/GIRK1/2, thallium flux, primary screen (AID 624;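 active = fluorescence slope after compound addition differing from the mean of all screened samples at 99.7% confidence, in either direction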;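 also: slope of fluorescence ratio to pre-addition baseline per second over 15 to 24 s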); conditions: thallium flux BTC fluorescence, at 10 µM, actives lie on both sides
[8] = inhibitors of larval lipid processing in zebrafish, primary screen, whole organism, PED6 fluorescence, gall bladder and intestine (AID 686;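 active = a full or partial loss of lipid-probe fluorescence in the fish gall bladder, intestine or both, judged by eye; inactive = no fluorescence loss, or compound toxic to the fish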;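 also: larvae 5 to 7 days old with five fish per well; signal comes from phospholipase A2 cleavage of quenched PED6 carried via bile; overnight exposure to compound and PED6 before scoring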); conditions: Zebrafish larvae PED6 lipid processing, fluorescence scoring; screened at 20 µM (by protocol)
Procedure, shortened: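 Also added: quenched phospholipase substrate PED6, 100 nM final, ingested by larvae; System: zebrafish larvae, 5-7 d; Quantity: 5 larvae per well; Compound: 20 µM single dose; Schedule: overnight compound and PED6 incubation; Read-out: visual per-well fluorescence inhibition score; Measured by: By-eye fluorescence microscopy; Medium: E3.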

[9] = loss of swimming-algae plug formation – whole organism, Chlamydomonas reinhardtii, WT vs cilia-less mutant, absorbance, 96-well, primary screen (AID 463189); conditions: Chlamydomonas reinhardtii gravitaxis, OD600 absorbance, 2 days; at 10 µM; stronger effect = higher value;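 also: 0% = wild type cc124 cells in DMSO and 100% = ciliumless bld1 mutant cells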
[10] = measured here: cell density z-score
[11] = measured here: nuclear c-Myc green intensity z-score
[12] = measured here: nuclear pErk red intensity z-score, stronger effect = higher value

Sequence of Dual specificity protein phosphatase 6 (Homo sapiens) (Q16828 whole entry, looked up): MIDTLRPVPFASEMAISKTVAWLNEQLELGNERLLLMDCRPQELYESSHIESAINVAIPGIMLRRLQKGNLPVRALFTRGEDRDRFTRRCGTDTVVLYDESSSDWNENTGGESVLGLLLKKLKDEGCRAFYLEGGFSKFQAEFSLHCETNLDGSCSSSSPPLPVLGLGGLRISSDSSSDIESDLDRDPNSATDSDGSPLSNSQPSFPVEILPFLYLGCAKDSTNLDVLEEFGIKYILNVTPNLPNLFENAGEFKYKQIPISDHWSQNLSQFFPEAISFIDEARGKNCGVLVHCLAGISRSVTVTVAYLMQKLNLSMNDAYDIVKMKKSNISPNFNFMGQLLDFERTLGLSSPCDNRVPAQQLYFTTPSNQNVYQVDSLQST
Sequence of Alpha-2C adrenergic receptor (Homo sapiens) (P18825 whole entry, looked up): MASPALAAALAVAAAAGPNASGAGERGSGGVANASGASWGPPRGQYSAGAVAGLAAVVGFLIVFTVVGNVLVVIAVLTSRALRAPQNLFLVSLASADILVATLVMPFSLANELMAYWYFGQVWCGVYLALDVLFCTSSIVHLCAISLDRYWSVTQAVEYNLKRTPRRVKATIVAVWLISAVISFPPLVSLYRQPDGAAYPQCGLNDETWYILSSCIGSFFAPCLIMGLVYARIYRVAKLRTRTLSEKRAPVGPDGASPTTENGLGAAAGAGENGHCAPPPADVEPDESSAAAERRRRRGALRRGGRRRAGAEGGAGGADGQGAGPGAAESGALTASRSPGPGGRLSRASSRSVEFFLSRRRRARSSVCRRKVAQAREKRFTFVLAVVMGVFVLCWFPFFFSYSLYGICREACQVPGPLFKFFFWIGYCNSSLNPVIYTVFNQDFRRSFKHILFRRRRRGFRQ
Sequence of Voltage-gated potassium channel subunit beta-2 (Rattus norvegicus) (P62483 whole entry, looked up): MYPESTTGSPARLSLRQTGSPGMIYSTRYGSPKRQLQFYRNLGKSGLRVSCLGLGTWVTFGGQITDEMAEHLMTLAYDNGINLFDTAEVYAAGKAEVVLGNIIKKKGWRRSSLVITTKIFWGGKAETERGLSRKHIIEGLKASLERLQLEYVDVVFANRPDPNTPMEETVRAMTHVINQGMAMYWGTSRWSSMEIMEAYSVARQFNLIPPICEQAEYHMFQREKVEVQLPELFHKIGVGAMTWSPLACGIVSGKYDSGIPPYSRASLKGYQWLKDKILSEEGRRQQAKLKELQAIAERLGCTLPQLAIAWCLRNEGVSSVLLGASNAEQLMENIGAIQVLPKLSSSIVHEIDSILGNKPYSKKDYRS

For `COc1cccc(-c2nc(N3CC(C)CC(C)C3)c3ccccc3n2)c1O` (stereo not drawn), the cell count [1] was 535, the inhibition [1] was -11.7% (inactive) and the inhibition [2] was -37.3% (inactive). For the same molecule, the nuclei count [2] was 180%, the z-score [3, 10] was -0.935 and the z-score [3, 11] was 0.42. The z-score [3, 12] was 2.09, the inhibition [4] was -5.26% (inactive) and the fluorescence slope [5] was -0.393 (inactive). For the same molecule, the NADPH fluorescence slope [6] was -2.4e-05 (inactive), the slope [7] was 0.00414 (inactive) and the outcome [8] was “inactive”. The inhibition [9] was 0.389% (inactive).
In the case of `O=C1C=C(O)CC(c2ccco2)C1` (stereo not drawn), the cell count [1] is reported as 558, the inhibition [1] is reported as 5.7% (inactive) and the inhibition [2] is reported as -59% (inactive). The nuclei count [2] was 82%, the z-score [3, 10] was 0.0297 and the z-score [3, 11] was 0.982. For the same molecule, the z-score [3, 12] was 0.298, the inhibition [4] was -6.48% (inactive) and the fluorescence slope [5] was -0.469 (inactive). The NADPH fluorescence slope [6] was -0.00033 (inactive), the slope [7] was 0.00402 (inactive) and the outcome [8] was “inactive”. The inhibition [9] was -1.54% (inactive).
In the case of `CCOC(=O)CC(=O)CSc1nc2c(cc1C#N)CCCCCC2`, the cell count [1] is reported as 706, the inhibition [1] is reported as -1.3% (inactive) and the inhibition [2] is reported as 25.1% (inactive). It also gave a nuclei count [2] of 180%, a z-score [3, 10] of -0.436 and a z-score [3, 11] of -0.188. For the same molecule, the z-score [3, 12] was -0.491, the inhibition [4] was -8.95% (inactive) and the fluorescence slope [5] was -0.285 (inactive). The NADPH fluorescence slope [6] was -5.2e-06 (inactive), the slope [7] was 0.00458 (inactive) and the outcome [8] was “inactive”. For the same molecule, the inhibition [9] was 0.237% (inactive).
In the case of `CCCCNC1=C(Br)C(=O)CC(C)(C)C1`, the cell count [1] is reported as 372, the inhibition [1] is reported as -30.7% (inactive) and the inhibition [2] is reported as -34.3% (inactive). For the same molecule, the nuclei count [2] was 101%, the z-score [3, 10] was -0.472 and the z-score [3, 11] was 1.05. For the same molecule, the z-score [3, 12] was 0.291, the inhibition [4] was 11.9% (inactive) and the fluorescence slope [5] was -0.52 (inactive). The NADPH fluorescence slope [6] was -9.2e-05 (inactive), the slope [7] was 0.00547 (inactive) and the outcome [8] was “inactive”. For the same molecule, the inhibition [9] was 23.6% (inactive).
In the case of `COc1ccc2c(c1OC)C(=O)N1c3ccccc3SC21` (stereo not drawn), the cell count [1] is reported as 540, the inhibition [1] is reported as -6% (inactive) and the inhibition [2] is reported as -54.8% (inactive). For the same molecule, the nuclei count [2] was 205%, the z-score [3, 10] was -1.05 and the z-score [3, 11] was 0.152. For the same molecule, the z-score [3, 12] was 0.534, the inhibition [4] was 2.46% (inactive) and the fluorescence slope [5] was -0.361 (inactive). For the same molecule, the NADPH fluorescence slope [6] was 1.2e-05 (inactive), the slope [7] was 0.00516 (inactive) and the outcome [8] was “inactive”. For the same molecule, the inhibition [9] was 20.5% (inactive).
In the case of `Cc1ccccc1C(=O)c1ccc2c(c1)n(C)c(=O)n2C`, the cell count [1] is reported as 547, the inhibition [1] is reported as -22.1% (inactive) and the inhibition [2] is reported as -296% (inactive). It also gave a nuclei count [2] of 200%, a z-score [3, 10] of 1.43 and a z-score [3, 11] of -1.34. The z-score [3, 12] was 1.32, the inhibition [4] was 5.65% (inactive) and the fluorescence slope [5] was -0.512 (inactive). The NADPH fluorescence slope [6] was -5.8e-05 (inactive), the slope [7] was 0.00384 (inactive) and the outcome [8] was “inactive”. The inhibition [9] was 0.416% (inactive).
For `COc1ccc2oc(=O)c(-c3nc(C)cs3)cc2c1`, the cell count [1] was 523, the inhibition [1] was -9.3% (inactive) and the inhibition [2] was -79.5% (inactive). The nuclei count [2] was 135%, the z-score [3, 10] was -0.969 and the z-score [3, 11] was 0.963. The z-score [3, 12] was 1.41, the inhibition [4] was -2.07% (inactive) and the fluorescence slope [5] was -0.302 (inactive). The NADPH fluorescence slope [6] was -3.5e-05 (inactive), the slope [7] was 0.00534 (inactive) and the outcome [8] was “inactive”. The inhibition [9] was 26.4% (inactive).
In the case of `COc1ccc(-c2oc3ncn4nc(COc5ccccc5)nc4c3c2-c2ccc(OC)cc2)cc1`, the cell count [1] is reported as 621, the inhibition [1] is reported as -7.9% (inactive) and the inhibition [2] is reported as -75% (inactive). For the same molecule, the nuclei count [2] was 194%, the z-score [3, 10] was -0.444 and the z-score [3, 11] was -0.952. The z-score [3, 12] was -0.924, the inhibition [4] was -15% (inactive) and the fluorescence slope [5] was -0.327 (inactive). The NADPH fluorescence slope [6] was -1.2e-05 (inactive), the slope [7] was 0.0133 (inactive) and the outcome [8] was “inactive”. For the same molecule, the inhibition [9] was -3.79% (inactive).
For `Cc1cccc2c1NC(C)CC2C` (stereo not drawn), the cell count [1] was 424, the inhibition [1] was -23.2% (inactive) and the inhibition [2] was -291% (inactive). It also gave a nuclei count [2] of 187%, a z-score [3, 10] of 1.31 and a z-score [3, 11] of -0.632. For the same molecule, the z-score [3, 12] was -0.589, the inhibition [4] was 7.7% (inactive) and the fluorescence slope [5] was -0.292 (inactive). For the same molecule, the NADPH fluorescence slope [6] was -6.6e-06 (inactive), the slope [7] was 0.00419 (inactive) and the outcome [8] was “active; weak signal in gallbladder and intestine”. The inhibition [9] was 5.59% (inactive).
For `Cc1ccc(S(=O)(=O)N2CCN(c3nc(C)c4c(c3C#N)CC(C)(C)OC4)CC2)cc1`, the cell count [1] was 645, the inhibition [1] was -13.9% (inactive) and the inhibition [2] was 9.7% (inactive). For the same molecule, the nuclei count [2] was 182%, the z-score [3, 10] was 1 and the z-score [3, 11] was -1.7. The z-score [3, 12] was 0.0451, the inhibition [4] was 22.7% (inactive) and the fluorescence slope [5] was -0.471 (inactive). The NADPH fluorescence slope [6] was -0.000183 (inactive), the slope [7] was 0.0077 (inactive) and the outcome [8] was “inactive”. For the same molecule, the inhibition [9] was 110% (active).
In the case of `COc1ccc2c(c1OC)C(=O)N1c3ccccc3C(=O)N(c3ccc(F)cc3)C21` (stereo not drawn), the cell count [1] is reported as 409, the inhibition [1] is reported as -15.5% (inactive) and the inhibition [2] is reported as -44.4% (inactive). The nuclei count [2] was 103%, the z-score [3, 10] was -0.0624 and the z-score [3, 11] was -0.142. For the same molecule, the z-score [3, 12] was 0.819, the inhibition [4] was -1.12% (inactive) and the fluorescence slope [5] was -0.305 (inactive). The NADPH fluorescence slope [6] was -2.1e-05 (inactive), the slope [7] was 0.00563 (inactive) and the outcome [8] was “inactive”. The inhibition [9] was 6.22% (inactive).
